Experimental data taken from PMC4451255 (Bioorganic & medicinal chemistry, 2015).
Changes are numbered by the printed parent chain.

Assays:
[1] = test system: wild-type FAP-1; experiment: FlAsH inhibition of total PTP activity of crude E. coli lysates, pNPP; type: biochemical, human; conditions: whole-cell E. coli lysate, FlAsH concentrations that strongly inhibit the mutant
Summary of the method: (§1)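 Cells are lysed by French press (~2000 psi) in 50 mM Tris pH 7.8, 500 mM NaCl, 5 mM imidazole. Clarified lysate takes compound or DMSO (1%) for 120 min at 37 °C. Total pNPP activity is normalized to DMSO.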

[2] = test system: wild-type PTP1B; experiment: FlAsH inhibition of purified PTP catalytic domain, pNPP assay; type: biochemical, human; conditions: purified enzyme 50 nM, 120-minute pre-incubation
Summary of the method: (§2)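 His6-tagged PTP catalytic domains (50 nM) are pre-incubated 120 min at 37 °C with test compound or DMSO (1% v/v). Activity is then assayed at 37 °C with pNPP at each enzyme's previously determined KM in 50 mM 3,3-dimethylglutarate pH 7.0, 1 mM EDTA, 50 mM NaCl. The reaction is quenched with NaOH and A405 read. Activity is normalized to DMSO-only control, triplicate, ≥3 independent experiments.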

[3] = test system: P160C/V184C HePTP; experiment: FlAsH inhibition of total PTP activity of crude E. coli lysates, pNPP; type: biochemical, human; conditions: whole-cell E. coli lysate
[4] = test system: P2285C/Q2320C FAP-1; experiment: FlAsH inhibition of purified PTP catalytic domain, pNPP assay; type: biochemical, human; conditions: purified enzyme 50 nM, one equivalent of FlAsH
Summary of the method: as §2

[5] = test system: wild-type PTPH-1; experiment: FlAsH inhibition of total PTP activity of crude E. coli lysates, pNPP; type: biochemical, human; conditions: whole-cell E. coli lysate, FlAsH concentrations that strongly inhibit the mutant
Summary of the method: as §1

[6] = test system: P2285C/Q2320C FAP-1; experiment: as above; type: biochemical, human; conditions: whole-cell E. coli lysate
Summary of the method: as §1

[7] = test system: wild-type PTPH-1; experiment: FlAsH inhibition of purified PTP catalytic domain, pNPP assay; type: biochemical, human; conditions: purified enzyme 50 nM, one equivalent of FlAsH
Summary of the method: as §2

[8] = test system: P160C/V184C HePTP; experiment: FlAsH inhibition of purified PTP catalytic domain, pNPP assay; type: biochemical, human; conditions: purified enzyme 50 nM, one equivalent of FlAsH
[9] = molecular target: T1, V368C Shp2 (Homo sapiens, UniProt Q06124, V368C); experiment: Mass-spectrometry-based FlAsH-induced cysteine-protection assay; type: binding; conditions: 2.7 μM enzyme, 27 μM FlAsH, 50 mM iodoacetic acid, LC/MS/MS
T1 sequence (Q06124 247-517 V368C limits assumed): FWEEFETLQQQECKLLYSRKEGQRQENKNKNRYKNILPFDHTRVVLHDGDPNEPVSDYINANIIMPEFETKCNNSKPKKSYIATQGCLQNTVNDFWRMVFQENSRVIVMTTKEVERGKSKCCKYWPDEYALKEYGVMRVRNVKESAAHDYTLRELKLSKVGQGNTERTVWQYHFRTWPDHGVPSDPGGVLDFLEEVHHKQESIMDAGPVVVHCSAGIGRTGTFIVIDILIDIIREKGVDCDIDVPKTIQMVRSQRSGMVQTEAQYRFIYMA
Summary of the method: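 Enzyme (2.7 μM) is incubated 30 min with 27 μM test compound or DMSO in pH 7.0 dimethylglutarate/EDTA/1 mM TCEP. Free cysteines are carboxymethylated with 50 mM iodoacetic acid (30 min), quenched with 100 mM TCEP, precipitated and gel-separated, then trypsin-digested in gel. Nano-LC/MS/MS uses HCD. Peptide precursor intensity ratios (compound/DMSO) are normalized to the mean of non-cysteine peptide ratios.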

[10] = test system: wild-type PTP1B; experiment: SDS/PAGE and fluorescence visualization of protein/FlAsH complexes; type: binding, human; conditions: 6 μM FlAsH, UV visualization
[11] = molecular target: T2, P87C PTP1B (Homo sapiens, UniProt P18031, P87C); experiment: as above; type: binding; conditions: 6 μM FlAsH, UV visualization
T2 sequence (P18031 3-277 P87C limits assumed): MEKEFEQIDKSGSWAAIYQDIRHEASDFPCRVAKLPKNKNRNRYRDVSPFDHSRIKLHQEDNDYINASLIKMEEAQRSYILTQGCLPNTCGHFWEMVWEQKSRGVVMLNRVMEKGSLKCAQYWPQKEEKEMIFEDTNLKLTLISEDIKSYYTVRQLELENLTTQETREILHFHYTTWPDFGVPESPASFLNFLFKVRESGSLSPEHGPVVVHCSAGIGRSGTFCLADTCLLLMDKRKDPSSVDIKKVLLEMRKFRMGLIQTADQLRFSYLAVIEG

[12] = test system: wild-type HePTP; experiment: FlAsH inhibition of purified PTP catalytic domain, pNPP assay; type: biochemical, human; conditions: purified enzyme 50 nM, one equivalent of FlAsH
Summary of the method: as §2

[13] = molecular target: T3, P87C/A122C PTP1B (Homo sapiens, UniProt P18031, A122C/P87C); experiment: FlAsH inhibition of purified PTP catalytic domain, pNPP assay; type: biochemical; conditions: purified enzyme 50 nM, time-dependent
T3 sequence (P18031 3-277 P87C/A122C limits assumed): T2 sequence (P18031 3-277 P87C limits assumed) with A120C
Summary of the method: (§3)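 No pre-incubation. pNPP at the enzyme's KM is held with 500 nM test compound or DMSO (1%) in pH 7.0 PTP buffer at 37 °C, and reactions are started by adding His6-tagged catalytic domain (50 nM). A405 is monitored continuously at 37 °C. Rates over 1-min windows are normalized to DMSO control; three independent runs are averaged and fitted as single-variable exponential decay.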

[14] = molecular target: T2, P87C PTP1B; experiment: as above; type: biochemical; conditions: 500 nM FlAsH, continuous pNPP assay
Summary of the method: as §3

[15] = molecular target: T1, V368C Shp2; experiment: FlAsH inhibition of purified PTP catalytic domain, pNPP assay; type: biochemical
Summary of the method: (§4)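 Two set-ups, both using His6-tagged catalytic domain (50 nM) and pNPP in pH 7.0 3,3-dimethylglutarate buffer. In the first, enzyme is incubated with 125 nM test compound plus β-mercaptoethanol (0–1 mM), then activity is normalized to no-compound controls. In the second, there is no pre-incubation: pNPP at the enzyme's KM sits with a fixed compound level at 37 °C, enzyme starts the reaction, and A405 is followed continuously.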

[16] = test system: wild-type FAP-1; experiment: FlAsH inhibition of purified PTP catalytic domain, pNPP assay; type: biochemical, human; conditions: purified enzyme 50 nM, one equivalent of FlAsH
Summary of the method: as §2

[17] = molecular target: T3, P87C/A122C PTP1B; experiment: SDS/PAGE and fluorescence visualization of protein/FlAsH complexes; type: binding; conditions: 6 μM FlAsH, UV visualization, band at 45 kD
[18] = test system: P720C/H755C PTPH-1; experiment: FlAsH inhibition of purified PTP catalytic domain, pNPP assay; type: biochemical, human; conditions: purified enzyme 50 nM, one equivalent of FlAsH
Summary of the method: as §2

[19] = molecular target: T1, V368C Shp2; experiment: SDS/PAGE and fluorescence visualization of protein/FlAsH complexes; type: binding; conditions: 6 μM FlAsH, 2 μg enzyme, UV visualization, band at approximately 37 kD
[20] = test system: wild-type HePTP; experiment: FlAsH inhibition of total PTP activity of crude E. coli lysates, pNPP; type: biochemical, human; conditions: whole-cell E. coli lysate, FlAsH concentrations that strongly inhibit the mutant
Summary of the method: as §1

[21] = test system: P720C/H755C PTPH-1; experiment: as above; type: biochemical, human; conditions: whole-cell E. coli lysate
Summary of the method: as §1

[22] = molecular target: T4, wild-type Shp2 (Homo sapiens, UniProt Q06124); experiment: SDS/PAGE and fluorescence visualization of protein/FlAsH complexes; type: binding; conditions: 6 μM FlAsH, 2 μg enzyme, UV visualization
T4 sequence (Q06124 247-517 limits assumed): T1 sequence (Q06124 247-517 V368C limits assumed) with C122V

[23] = molecular target: T4, wild-type Shp2; experiment: FlAsH inhibition of purified PTP catalytic domain, pNPP assay; type: biochemical
Summary of the method: as §4

[24] = 500 nM FlAsH, continuous pNPP assay, no pre-incubation

## O=C(O)c1ccccc1-c1c2ccc(=O)c([As]3SCCS3)c-2oc2c([As]3SCCS3)c(O)ccc12 [FlAsH]
[1]
  inhibition of total PTP activity of lysate: no effects
[2]
  effect of FlAsH on enzymatic activity: unaffected
[3]
  inhibition of total PTP activity of lysate: strongly inhibited
[4]
  inhibition of phosphatase activity: drastically reduced catalytic activity
[5]
  inhibition of total PTP activity of lysate: no effects
[6]
  inhibition of total PTP activity of lysate: strongly inhibited
[7]
  inhibition of phosphatase activity: not significantly inhibited
[8]
  inhibition of phosphatase activity: drastically reduced catalytic activity
[9]
  protection of cysteines from modification by IAA: strongly protects C333, C367, and C368
[10]
  fluorescent band of protein/FlAsH conjugate after SDS/PAGE: fail to produce strongly fluorescent bands
[11]
  fluorescent band of protein/FlAsH conjugate after SDS/PAGE: fail to produce strongly fluorescent bands
[12]
  inhibition of phosphatase activity: not significantly inhibited
[13]
  inhibition by FlAsH: potently inhibited
[14]
  time for phosphatase activity to decrease to 50% of initial rate: approximately 10 minutes
[15]; 125 nM FlAsH, varying β-ME up to 8,000 times excess
  effect of β-mercaptoethanol on potency of FlAsH inhibition: no significant changes
[15]; [24]
  time to 50% activity: ~ 7 minutes
[16]
  inhibition of phosphatase activity: not significantly inhibited
[17]
  fluorescent band of protein/FlAsH conjugate after SDS/PAGE: strongly fluorescent band
[18]
  inhibition of phosphatase activity: novel sensitivity to FlAsH
[19]
  fluorescent band of protein/FlAsH conjugate after SDS/PAGE: strongly fluorescent band
[20]
  inhibition of total PTP activity of lysate: no effects
[21]
  inhibition of total PTP activity of lysate: strongly inhibited
[22]
  fluorescent band of protein/FlAsH conjugate after SDS/PAGE: not present
[23]; 125 nM FlAsH, varying β-ME
  effect of β-mercaptoethanol on FlAsH's inhibitory effects: attenuates
[23]; [24]
  time to 50% activity: ~ 11 minutes
